In article PMC3090679 (Biochemistry, 2011):
Residue numbers refer to the chain shown, from its start. “Also recorded” adds a separate entry of the source. Read-outs that look alike come from different tables or passages of the source. One block for each compound: values may come before it.

Experiments:
[1] = molecular target: T1, RGS16 (Homo sapiens, UniProt O15492); experiment: FCPIA, RGS16/Gαo binding
T1 sequence (O15492 1-202): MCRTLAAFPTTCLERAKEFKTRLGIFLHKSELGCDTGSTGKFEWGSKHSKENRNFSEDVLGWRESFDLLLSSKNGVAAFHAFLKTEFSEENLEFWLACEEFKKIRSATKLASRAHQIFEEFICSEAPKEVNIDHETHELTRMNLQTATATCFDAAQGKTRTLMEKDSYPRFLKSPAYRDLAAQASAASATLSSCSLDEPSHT

[2] = molecular target: T2, papain (Carica papaya, UniProt P00784); experiment: Papain activity assay; format: biochemical
T2 sequence (P00784 134-345): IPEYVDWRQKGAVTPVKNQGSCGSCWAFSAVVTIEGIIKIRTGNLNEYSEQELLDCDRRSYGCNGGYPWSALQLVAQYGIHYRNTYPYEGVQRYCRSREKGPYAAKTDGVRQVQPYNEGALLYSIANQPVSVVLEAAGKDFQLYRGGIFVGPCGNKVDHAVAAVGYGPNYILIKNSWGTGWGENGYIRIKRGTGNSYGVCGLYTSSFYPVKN
In short: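 FITC-casein was added to 250 nM final. Fluorescence (ex 485/em 520 nm) was read at intervals in the dark, and concentration dependence was taken at 5 min. Values are mean±SEM of three independent experiments.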

[3] = molecular target: T3, RGS7 (Homo sapiens, UniProt P49802); experiment: FCPIA, RGS7/Gαo binding
T3 sequence (P49802 333-448 limits assumed): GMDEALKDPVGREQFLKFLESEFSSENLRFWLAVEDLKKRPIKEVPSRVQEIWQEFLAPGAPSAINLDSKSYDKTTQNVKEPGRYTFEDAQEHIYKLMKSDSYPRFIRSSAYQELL
In short: (§1)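 Constructs were RGS19 ΔC11 as an MBP/10×His fusion and the RGS7 homology domain as a GST fusion. Each was chemically biotinylated, immobilised on avidin microspheres and pretreated with test compound or vehicle for 15 min at room temperature. Beads were then mixed with AlexaFluor-532-Gαo plus GDP/AlF and binding was read by flow cytometry. IC50 is the mean±SEM of at least three independent experiments.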

[4] = molecular target: T4, WT RGS8 (Homo sapiens, UniProt P57771); experiment: ESI-LC/MS protein adduct analysis, WT RGS8; conditions: WT RGS8 2 μM
T4 sequence (P57771 56-171 limits assumed): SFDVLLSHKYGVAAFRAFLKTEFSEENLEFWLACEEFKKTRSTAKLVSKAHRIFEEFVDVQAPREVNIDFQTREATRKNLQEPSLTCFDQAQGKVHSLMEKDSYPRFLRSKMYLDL

[5] = molecular target: T5, RGS19 (Homo sapiens, UniProt P49795); experiment: FCPIA, RGS19/Gαo binding
T5 sequence (P49795 1-206 limits assumed): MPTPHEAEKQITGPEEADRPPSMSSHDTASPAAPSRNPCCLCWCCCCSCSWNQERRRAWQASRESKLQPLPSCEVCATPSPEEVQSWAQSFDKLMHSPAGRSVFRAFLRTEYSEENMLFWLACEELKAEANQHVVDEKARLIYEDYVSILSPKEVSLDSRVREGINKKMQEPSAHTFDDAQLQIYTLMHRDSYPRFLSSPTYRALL
In short: as §1

[6] = molecular target: T6, RGS4 (Homo sapiens, UniProt P49798); experiment: ThermoFluor thermal stability, RGS4; format: binding
T6 sequence (P49798 52-205 limits assumed): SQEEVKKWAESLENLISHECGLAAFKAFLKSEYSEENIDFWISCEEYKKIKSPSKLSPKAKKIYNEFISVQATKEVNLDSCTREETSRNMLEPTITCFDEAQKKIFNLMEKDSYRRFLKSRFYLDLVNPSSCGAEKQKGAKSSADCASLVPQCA

[7] = system: Gαo-dependent membrane translocation of GFP-RGS4 in HEK293T cells; experiment: RGS4 membrane translocation in living cells; format: cell-based, human; conditions: 100 μM
[8] = molecular target: T4, WT RGS8; experiment: Gel filtration then FCPIA competition, WT RGS8; format: binding
[9] = molecular target: T7, RGS8Cys− (Homo sapiens, UniProt P57771, C142S/C89S); experiment: ESI-LC/MS protein adduct analysis, RGS8Cys−; conditions: RGS8Cys− mutant
T7 sequence (P57771 74-189 isoform P57771-2 C107S/C160S): T4 sequence (P57771 56-171 limits assumed) with C34S, C87S

[10] = molecular target: T8, Gαo (Homo sapiens, UniProt P09471); experiment: Single turnover GTPase assay, intrinsic Gαo rate; format: biochemical; conditions: 100 μM
T8 sequence (P09471 whole entry): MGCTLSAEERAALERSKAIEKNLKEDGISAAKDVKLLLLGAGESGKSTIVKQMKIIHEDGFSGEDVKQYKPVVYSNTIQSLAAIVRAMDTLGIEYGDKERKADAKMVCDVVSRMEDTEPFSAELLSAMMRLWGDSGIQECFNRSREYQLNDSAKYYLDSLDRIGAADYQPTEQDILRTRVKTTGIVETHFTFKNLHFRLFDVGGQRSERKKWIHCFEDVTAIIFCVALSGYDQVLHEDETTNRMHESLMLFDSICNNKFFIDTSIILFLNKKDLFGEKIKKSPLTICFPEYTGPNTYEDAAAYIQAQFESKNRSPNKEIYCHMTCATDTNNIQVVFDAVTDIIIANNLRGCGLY
In short: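 N-terminally 6×His-tagged Gαo was purified to >90% homogeneity. Single-turnover hydrolysis of isotopically diluted γ[32P]GTP was measured. Results are expressed as the rate constant k (sec−1) of GTP hydrolysis.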

[11] = molecular target: T8, Gαo; experiment: ThermoFluor thermal stability, Gαo; format: binding
[12] = molecular target: T9, RGS8 (Homo sapiens, UniProt P57771); experiment: ThermoFluor thermal stability, RGS8; format: binding
T9 sequence (P57771 56-171 limits assumed): T4 sequence (P57771 56-171 limits assumed)

[13] = molecular target: T10, RGS4 wild Type (Homo sapiens, UniProt P49798); experiment: FCPIA, RGS4/Gαo binding
T10 sequence (P49798 52-205 limits assumed): T6 sequence (P49798 52-205 limits assumed)

[14] = molecular target: T11, 160C RGS8 (Homo sapiens, UniProt P57771, C89S); experiment: Gel filtration after compound treatment, 160C RGS8
T11 sequence (P57771 56-171 C89S): T4 sequence (P57771 56-171 limits assumed) with C34S

[15] = molecular target: T12, 107C RGS8 (Homo sapiens, UniProt P57771, C142S); experiment: Gel filtration then FCPIA competition, 107C RGS8; format: binding; conditions: 107C RGS8 after gel filtration
T12 sequence (P57771 74-189 isoform P57771-2 C160S): T4 sequence (P57771 56-171 limits assumed) with C87S

[16] = molecular target: T13, 160C RGS8 (C107S) (Homo sapiens, UniProt P57771, C89S); experiment: FCPIA, 160C RGS8/Gαo binding
T13 sequence (P57771 56-171 C89S): T4 sequence (P57771 56-171 limits assumed) with C34S
In short: (§2)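 RGS8 homology domain (N-terminal 6×His, pQE-80) with Cys→Ser site-directed mutations was chemically biotinylated on amines and loaded on avidin microspheres. Beads were treated with test compound or vehicle for 15 min at room temperature, then mixed with AlexaFluor-532-labelled Gαo plus GDP and aluminium fluoride. Binding was read by Luminex flow cytometry. Values are mean±SEM of three independent experiments.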

[17] = molecular target: T14, 107C RGS8 (C160S) (Homo sapiens, UniProt P57771, C142S); experiment: FCPIA, 107C RGS8/Gαo binding
T14 sequence (P57771 74-189 isoform P57771-2 C160S): T4 sequence (P57771 56-171 limits assumed) with C87S
In short: as §2

[18] = molecular target: T15, RGS8cys− (C160S/C107S) (Homo sapiens, UniProt P57771, C142S/C89S); experiment: FCPIA, RGS8cys−/Gαo binding
T15 sequence (P57771 56-171 C89S/C142S): T4 sequence (P57771 56-171 limits assumed) with C34S, C87S
In short: as §2

[19] = molecular target: T9, RGS8; experiment: FCPIA, RGS8/Gαo binding
[20] = molecular target: T16, RGS8-stimulated GTP hydrolysis by Gαo (Homo sapiens, UniProt P57771); experiment: Single turnover GTPase assay, RGS8 GAP activity; format: biochemical
T16 sequence (P57771 56-171 limits assumed): T4 sequence (P57771 56-171 limits assumed)
In short: (§3)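 Single-turnover measurement of Gαo GTP hydrolysis, with or without RGS4 or RGS8, in the presence of test compound, following a previously published method. The RGS8 homology domain was an N-terminal 6×His construct from pQE-80 carrying native Cys107 and Cys160. All proteins were purified to >90% homogeneity, and Gαo activity was confirmed by [35S]GTPγS binding. Output is the GTP hydrolysis rate constant k (sec−1).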

[21] = molecular target: T17, RGS4-stimulated GTP hydrolysis by Gαo (Homo sapiens, UniProt P49798); experiment: Single turnover GTPase assay, RGS4 GAP activity; format: biochemical
T17 sequence (P49798 52-205 limits assumed): T6 sequence (P49798 52-205 limits assumed)
In short: as §3

[22] = molecular target: Gαo (UniProt P59215); experiment: flow cytometry protein interaction assay
Sequence of Gαo (UniProt P59215) (P59215 whole entry): as the sequence (P09471 whole entry) above, with I93V, A104S, T292P, P294S, A306T counted along it

[23] = 100 μM, FITC-casein proteolysis
[24] = read-out: irreversible inhibition of Gα binding after extensive washing
[25] = read-out: total amount of inhibition (without a wash step)
[26] = concentration dependence or concentration not stated

Compound: Cc1ccc(-n2sc(=O)n(Cc3ccc(F)cc3)c2=O)cc1 [CCG-50014, 4-(4-fluorobenzyl)-2-p-tolyl-1,2,4-thiadiazolidine-3,5-dione]
inhibition of RGS16/Gαo binding (in words) [1]: fully inhibits
Hill Slope ([1]; RGS16): −1.33
effect on papain activity [2, 23]: no effect
IC50 [3]: > 200 µM
inhibition of RGS7/Gαo binding (in words) ([3]; FCPIA): did not have activity
adduct formation by LC-MS [4]: covalent adduct
inhibition of RGS19/Gαo binding (in words) [5]: fully inhibits
Hill Slope ([5]; RGS19): −0.61
effect on thermal stability of RGS4 [6]: concentration-dependently destabilized
effect on Gαo-dependent membrane localization of GFP-RGS4 [7]: reversed the membrane localization; also recorded: significant decrease
residual inhibition after gel filtration [8]: > 90%
adduct formation by LC-MS [9]: No adducts are observed
effect on intrinsic rate of GTP hydrolysis by Gαo [10]: did not alter
effect on thermal stability of Gαo [11]: no effect
effect on thermal stability of RGS8 [12]: thermally destabilizes
effect on thermal stability of RGS8 ([12]; listed as CCGA-50014): concentration-dependently destabilized
selectivity for RGS4 over RGS8 and RGS16 ([13]; FCPIA IC50 values): > 100 fold
inhibitory activity against the RGS4-Gαo protein-protein interaction at pH 6.5 ([13]; FCPIA at pH 6.5 (control for papain assay)): retains full inhibitory activity
Hill Slope ([13]; FCPIA, RGS4 wild type): −1.53
reversibility of inhibition after washing with DTT ([13]; RGS4 beads, 100 μM for 15 minutes, wash with 1 mM DTT): partially reversed
reversibility of inhibition after washing ([13]; RGS4 beads, 100 μM for 15 minutes, wash without DTT): irreversible inhibitor
state of the protein after compound treatment [14]: formed aggregates; also recorded: completely (and visually) aggregates
competition for Gαo binding, treated versus vehicle-treated protein [15]: no discernable difference
IC50 [16]: 0.71 µM
reversibility of inhibition after washing ([16]; 160C RGS8, 20 μM): completely irreversible
Hill Coefficient ([16]; FCPIA, 160C RGS8, Fig. 5): −0.36
inhibition at 20 µM [16, 24]: ~50%
inhibition at 20 µM [16, 25]: 56 ± 1%
IC50 [17]: 46.5 µM
reversibility of inhibition after washing ([17]; 107C RGS8, 20 μM): partially reversed
Hill Coefficient ([17]; FCPIA, 107C RGS8, Fig. 5): −0.54
inhibition at 20 µM [17, 24]: ~20%
inhibition at 20 µM [17, 25]: 45 ± 2%
IC50 [18]: > 100 µM
inhibition of RGS8/Gαo binding (in words) ([19]; FCPIA): fully inhibits
Hill Slope ([19]; FCPIA, RGS8): −0.99
Hill Coefficient ([19]; FCPIA, wildtype RGS8, Fig. 5): −0.79
IC50 ([19]; IC50 (μM), FCPIA, wildtype RGS8, Fig. 5, three experiments): 6.1 µM
reversibility of inhibition after washing with DTT ([19]; RGS8 beads, 100 μM for 15 minutes, wash with 1 mM DTT): partially reversed
reversibility of inhibition after washing ([19]; RGS8 beads, 100 μM for 15 minutes, wash without DTT): irreversible inhibitor
inhibition at 20 µM ([19]; read-out: total amount of inhibition (without a wash step), WT RGS8, 20 μM): 64 ± 2%
effect on GTPase accelerating (GAP) activity of RGS8 on Gαo [20]: concentration-dependently inhibits the GAP activity; also recorded: inhibited the GTPase accelerating activity
effect on GTPase accelerating (GAP) activity of RGS4 on Gαo [21]: concentration-dependently inhibits the GAP activity; also recorded: inhibited the GTPase accelerating activity

fold less potent at competing for Gα binding than vehicle-treated RGS8 [22]: 14 fold
Compound: WT RGS8 treated with CCG-50014 (with its covalently attached CCG-50014), recovered from gel filtration (domain or fragment)

Compound: NC(=O)CI [iodoacetamide]
effect on papain activity [2, 23]: markedly inhibits
effect on papain activity [2, 26]: concentration-dependently inhibited
effect on papain activity ([2]; concentration dependence or concentration not stated, listed as IA): inhibited the proteolytic activity of papain in a concentration-dependent manner

Compound: CCN1C(=O)C=CC1=O [NEM, N-ethyl maleimide, reference compound]
effect on papain activity [2, 26]: no effect
inhibition of RGS8/Gαo binding (in words) ([19]; FCPIA): no effect
